Laboratory results from article PMC3756490 (Journal of medicinal chemistry, 2012).

How the values were obtained:
[1] = test system: LN229-Lux cells (constitutive luciferase reporter gene); assay: constitutive luciferase reporter control assay in LN229-Lux cells; format: cell-based, human; settings: control for inhibition of luciferase per se
Method in brief: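 LN229-Lux cells carry a constitutive luciferase reporter driven by a retroviral LTR promoter. They were grown in DMEM with 10% serum, seeded at 3 × 10⁴ per well and treated with test compound in 1% DMSO medium under normoxia. Lysates were read for luminescence with luciferase substrate. Values are % of untreated control extracts, in triplicates.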

[2] = test system: HIF transcriptional activity; assay: HIF-dependent luciferase reporter assay in LN229-V6R cells under hypoxia; format: cell-based, human; settings: for inhibition of HIF-1 transcriptional activity (HRE-mediated luciferase) at 10 μM: one day
Method in brief: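 LN229-V6R cells carry a stably integrated hypoxia/HIF-inducible luciferase reporter and were grown in DMEM with 10% serum. Cells were seeded at 3 × 10⁴ per well, held in normoxia (21% O₂, 5% CO₂) for 24 h, then given DMEM with 1% DMSO with or without test compound (2.5, 5.0, 10.0 μM). After 1 h at 37 °C, cells went to hypoxia (1% O₂) for 24 h. Cells were washed and lysed, and extract luminescence was read with luciferase substrate. Triplicates, expressed as % of untreated control.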

LogP7.4 measurement = format: physicochemical; settings: pH 7.4; shake flask method (6a, 6g) or HPLC method (1, 6b-6f, 6h-6l)
Method in brief: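 Shake-flask method (OECD 107): 1-octanol and 0.2 M phosphate buffer pH 7.4 were mutually presaturated by stirring for 24 h at room temperature. 1–2 mg test compound was partitioned between 2 mL each phase, in duplicate. The aqueous phase was quantified by HPLC at 254 nm against standard curves. HPLC method (OECD 117): C₁₈ column with methanol:water:triethylamine 70:30:0.1 at 2 mL/min, calibrated with the shake-flask compounds, aniline, benzene, toluene and chlorobenzene.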

[3] = metabolic stability in mouse liver homogenate; format: in vitro ADME; settings: mouse liver homogenate in PBS (1:2 w/v), pH 7.4
Method in brief: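 Test compound (20 μM) was incubated at 37 °C with shaking in fresh mouse liver homogenate in PBS pH 7.4 (1/2 w/v). At set times, samples were extracted with acetonitrile, dried and reconstituted in mobile phase. They were quantified by reverse-phase C₈ HPLC with photodiode-array detection, using α-naphthoflavone (2 μM) as internal standard and standard curves linear over 1–50 μM. Run in triplicate.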

HIF-1α = HIF-1α protein levels in LN229-V6R cells under hypoxia by western blot; format: cell-based, human; settings: 3-100 μM, hypoxia 24 hours
Method in brief: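 LN229-V6R cells (2 × 10⁵) were seeded in 35 mm dishes and kept under normoxia for 24 h. Fresh DMEM with 1% DMSO and test compound (3, 6, 12, 25, 50 or 100 μM) was added, then 1 h at 37 °C in normoxia, then 24 h in hypoxia (1% O₂). Lysates in SDS loading buffer were run on a 4–12.5% gradient gel and blotted with anti-HIF-1α (1:500) and anti-β-actin (1:3,000), with HRP/ECL detection. Each blot was done at least twice.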

| SMILES | luciferase activity in LN229-Lux cells (constitutive reporter) [1] | logP7.4 (LogP7.4 measurement) | inhibition of HIF-1 transcriptional activity (HRE-mediated luciferase) at 10 μM [2] | also measured |
| --- | --- | --- | --- | --- |
| CO[C@H]1/C=C\C=C(/C)C(=O)NC2=CC(=O)C(NCCN(C)C)=C(C[C@@H](C)C[C@H](OC)[C@H](O)[C@@H](C)/C=C(\C)[C@@H]1OC(N)=O)C2=O [Compound 17-DMAG, reference compound] | inhibited both reporter cell lines | – | – | luciferase activity in LN229-V6R cells (qualitative) [2]: inhibited both reporter cell lines |
| COc1cc(CN(C(C)C)S(=O)(=O)c2ccccn2)cc2c1OC(C)(C)C=C2 [Compound 6g, N-[(8-methoxy-2,2-dimethyl-2H-chromen-6-yl)methyl]-N-(propan-2-yl)pyridine-2-sulfonamide] | – | 1.2 ∼ 1.3 | 60 ∼ 80% | – |
| CC(C)CN(Cc1cc(O)c2c(c1)C=CC(C)(C)O2)S(=O)(=O)c1ccccn1 [Compound 6h, N-[(8-hydroxy-2,2-dimethyl-2H-chromen-6-yl)methyl]-N-(2-methylpropan-1-yl)pyridine-2-sulfonamide] | – | 1.2 ∼ 1.3 | – | – |
| CC(C)CN(Cc1cc(O)c2c(c1)C=CC(C)(C)O2)S(=O)(=O)c1ccncc1 [Compound 6l, N-[(8-hydroxy-2,2-dimethyl-2H-chromen-6-yl)methyl]-N-(2-methylpropan-1-yl)pyridine-4-sulfonamide] | – | 1.2 ∼ 1.3 | 60 ∼ 80% | half-life at 20 μM [3]: 13 to 20 h; concentration from which HIF-1α levels decreased dose-dependently (HIF-1α): 25 µM |
| CC(C)N(Cc1ccc2c(c1)C=CC(C)(C)O2)S(=O)(=O)c1ccccn1 [Compound 6a, N-[(2,2-dimethyl-2H-chromen-6-yl)methyl]-N-(propan-2-yl)pyridine-2-sulfonamide] | – | – | completely | – |
| COc1ccc(S(=O)(=O)N(Cc2ccc3c(c2)C=CC(C)(C)O3)c2ccccc2)cc1OC [Compound 1, 3,4-dimethoxy-N-[(2,2-dimethyl-2H-chromene-6-yl)methyl]-N-phenylbenzenesulfonamide] | reduced luciferase activity only in LN229-V6R cells under hypoxia | – | – | – |
